Source: ChEMBL document CHEMBL2384924, “Antagonists for the orphan G-protein-coupled receptor GPR55 based on a coumarin scaffold” (J Med Chem, 2013)
Active and inactive are the calls of the source.

What follows are compounds tested against T1, Cannabinoid receptor 1 (Homo sapiens, UniProt P21554) (assay: Displacement of [3H]-CP55,940 from human CB1 receptor transfected in CHOK1 cells at 10 uM). Details: CHO-K1.
T1 sequence (P21554 whole entry): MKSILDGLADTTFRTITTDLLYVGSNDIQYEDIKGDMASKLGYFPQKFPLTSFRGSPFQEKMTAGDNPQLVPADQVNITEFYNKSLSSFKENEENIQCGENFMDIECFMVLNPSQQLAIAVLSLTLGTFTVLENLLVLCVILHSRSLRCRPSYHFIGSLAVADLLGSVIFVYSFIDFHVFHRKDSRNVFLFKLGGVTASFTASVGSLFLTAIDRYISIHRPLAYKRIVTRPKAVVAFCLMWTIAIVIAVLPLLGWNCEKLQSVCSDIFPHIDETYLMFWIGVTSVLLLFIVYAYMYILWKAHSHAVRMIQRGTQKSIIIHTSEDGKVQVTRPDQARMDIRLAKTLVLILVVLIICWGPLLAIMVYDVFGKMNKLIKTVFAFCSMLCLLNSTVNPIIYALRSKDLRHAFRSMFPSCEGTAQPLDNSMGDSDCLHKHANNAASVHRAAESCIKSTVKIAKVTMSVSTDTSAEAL
Type: cell-based
Outline: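 Human CB1 from membrane preparations of stably transfected CHO cells, 25 µg protein per vial. Competition with [3H]CP55,940 at 0.1 nM final, with test compound at 10 µM, read as % inhibition of radioligand binding. Final DMSO 2.5%. Three independent experiments in duplicate.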
Compound `Cc1ccc(C(C)C)c2cc(Cc3ccccc3)c(=O)oc12` has an Activity of 24%.
`CCCCCCCC(C)(C)c1cc(OC)c2cc(Cc3ccccc3OC)c(=O)oc2c1` gave an Activity of 51%.
`Cc1ccc(C(C)C)c2cc(Cc3ccccc3O)c(=O)oc12` was tested, and the Activity was 31%.
Work on `Cc1cc2c(C(C)C)ccc(C)c2oc1=O` yielded an Activity of 26%.
`CCCCC1(c2cc(OC)c3cc(Cc4ccccc4OC)c(=O)oc3c2)CCCCC1` gave an Activity of 42%.

The compounds below were run against T2, N-arachidonyl glycine receptor (Homo sapiens, UniProt Q14330) (assay: Antagonist activity at human GPR18 transfected in CHO cells assessed as delta9-THC-induced beta-arrestin recruitment incubated 60 mins prior to delta9-THC addition by beta-arrestin translocation assay). Details: not given.
T2 sequence (Q14330 whole entry): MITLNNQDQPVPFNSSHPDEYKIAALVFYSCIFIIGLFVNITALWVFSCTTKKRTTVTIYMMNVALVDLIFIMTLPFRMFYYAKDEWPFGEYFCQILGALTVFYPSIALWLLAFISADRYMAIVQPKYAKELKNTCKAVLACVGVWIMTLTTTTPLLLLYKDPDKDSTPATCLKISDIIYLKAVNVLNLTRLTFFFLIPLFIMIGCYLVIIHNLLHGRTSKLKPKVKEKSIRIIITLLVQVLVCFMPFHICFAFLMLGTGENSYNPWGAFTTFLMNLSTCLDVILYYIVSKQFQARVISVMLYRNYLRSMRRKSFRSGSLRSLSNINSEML
Type: cell-based
Outline: (§1)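 CHO cells stably expressing human GPR18 were seeded at 20,000 cells/well for 24 h at 37°C. Compound in PBS/10% DMSO/0.1% BSA was added 60 min before the GPR18 agonist 3 at 10 µM. The supplier's detection reagent was used, and luminescence was read after 60 min at RT. Screening was at 10 µM (% inhibition); IC50 from concentration-inhibition curves. Three independent experiments in duplicate.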
In the case of `CCCCC1(c2cc(O)c3cc(Cc4ccccc4O)c(=O)oc3c2)CCCCC1`, the IC50 is reported as at least 10 µM.
Compound `CCCCCCC(C)(C)c1cc(O)c2cc(Cc3ccccc3O)c(=O)oc2c1` has an IC50 of 15.9 µM.
With `CCCCCc1cc(OC)c2cc(Cc3cccc(OC)c3)c(=O)oc2c1` the IC50 was over 10 µM.
For `CCCCCc1cc(OC)c2cc(Cc3ccc(Br)cc3)c(=O)oc2c1`, the IC50 was over 10 µM.
Compound `Cc1ccc(C(C)C)c2cc(Cc3ccccc3)c(=O)oc12` has an IC50 of over 10 µM.
For `CCCCCCCC(C)(C)c1cc(OC)c2cc(Cc3ccccc3OC)c(=O)oc2c1`, the IC50 was over 10 µM.
`Cc1ccc(C(C)C)c2cc(Cc3ccccc3O)c(=O)oc12` was tested, and the IC50 was over 10 µM.
Compound `Cc1cc2c(C(C)C)ccc(C)c2oc1=O` has an IC50 of over 10 µM.
In the case of `CCCCC1(c2cc(OC)c3cc(Cc4ccccc4OC)c(=O)oc3c2)CCCCC1`, the IC50 is reported as over 10 µM.

These compounds were tested against T3, G-protein coupled receptor 55 (Homo sapiens, UniProt Q9Y2T6) (assay: Antagonist activity at human GPR55 transfected in CHO cells assessed as inhibition of LPI-induced beta-arrestin recruitment incubated 60 mins prior to LPI addition by Gaddum method). Details: not given.
T3 sequence (Q9Y2T6 whole entry): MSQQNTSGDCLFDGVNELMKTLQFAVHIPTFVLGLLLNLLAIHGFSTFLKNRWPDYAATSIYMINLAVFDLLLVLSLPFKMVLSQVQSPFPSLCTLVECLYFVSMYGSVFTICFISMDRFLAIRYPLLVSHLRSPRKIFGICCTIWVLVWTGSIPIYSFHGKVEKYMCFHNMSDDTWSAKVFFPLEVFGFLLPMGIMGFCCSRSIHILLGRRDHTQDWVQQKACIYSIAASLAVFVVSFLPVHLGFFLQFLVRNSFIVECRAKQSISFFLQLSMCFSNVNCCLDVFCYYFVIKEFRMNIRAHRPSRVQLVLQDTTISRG
Type: cell-based
Outline: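 In the human GPR55 CHO β-arrestin luminescence assay, full LPI concentration-response curves were run without and with 3-4 antagonist concentrations. Antagonist was preincubated 1 h, then incubated with agonist […]. KB was estimated by the Gaddum method. Three independent experiments in duplicate.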
For `CCCCCc1cc(OC)c2cc(Cc3cccc(OC)c3)c(=O)oc2c1`, the Kb was 16.5 µM.

The compounds below were run against T1, Cannabinoid receptor 1 (assay: Agonist activity at human CB1 receptor expressed in CHOK1 cells assessed as […] of forskolin-stimulated cAMP level at 10 uM). Details: CHO-K1.
Type: functional, cell-based
In the case of `CCCCCc1cc(OC)c2cc(Cc3cccc(OC)c3)c(=O)oc2c1`, the Activity is reported as “Active”.

The compounds below were run against T3, G-protein coupled receptor 55 (assay: Antagonist activity at human GPR55 transfected in CHO cells assessed as inhibition of LPI-induced beta-arrestin recruitment incubated 60 mins prior to LPI addition by beta-arrestin translocation assay). Details: not given.
Type: cell-based
Outline: (§2)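 CHO cells stably expressing human GPR55 were seeded at 20,000 cells/well for 24 h at 37°C. Compound in PBS/10% DMSO/0.1% BSA was added 60 min before 1 µM LPI. Galacton-Star/Emerald-II/lysis buffer (pH 8) was applied for 60 min at RT, with luminescence read-out. Screening was at 10 µM (% inhibition). IC50 was measured where inhibition exceeded 60%. Three independent experiments in duplicate.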
Compound `CCCCC1(c2cc(O)c3cc(Cc4ccccc4O)c(=O)oc3c2)CCCCC1` has an IC50 of 0.961 µM.
In the case of `CCCCCCC(C)(C)c1cc(O)c2cc(Cc3ccccc3O)c(=O)oc2c1`, the IC50 is reported as 0.261 µM.
In the case of `CCCCCc1cc(OC)c2cc(Cc3cccc(OC)c3)c(=O)oc2c1`, the IC50 is reported as 3.23 µM.
With `CCCCCc1cc(OC)c2cc(Cc3ccc(Br)cc3)c(=O)oc2c1` the IC50 was 3.76 µM.
In the case of `Cc1ccc(C(C)C)c2cc(Cc3ccccc3)c(=O)oc12`, the IC50 is reported as 5.33 µM.
With `CCCCCCCC(C)(C)c1cc(OC)c2cc(Cc3ccccc3OC)c(=O)oc2c1` the IC50 was over 10 µM.
In the case of `Cc1ccc(C(C)C)c2cc(Cc3ccccc3O)c(=O)oc12`, the IC50 is reported as 1.77 µM.
In the case of `Cc1cc2c(C(C)C)ccc(C)c2oc1=O`, the IC50 is reported as 3.45 µM.
`CCCCC1(c2cc(OC)c3cc(Cc4ccccc4OC)c(=O)oc3c2)CCCCC1` showed an IC50 of over 10 µM.

Same assay, conditions: read-out: pA2 (converted)
Work on `CCCCCc1cc(OC)c2cc(Cc3cccc(OC)c3)c(=O)oc2c1` yielded a Kb of 7.94 pM.

Each compound was assayed against T4, Cannabinoid receptor 2 (Homo sapiens, UniProt P34972) (assay: Displacement of [3H]-CP55,940 from human CB2 receptor transfected in CHOK1 cells). Details: not given.
T4 sequence (P34972 whole entry): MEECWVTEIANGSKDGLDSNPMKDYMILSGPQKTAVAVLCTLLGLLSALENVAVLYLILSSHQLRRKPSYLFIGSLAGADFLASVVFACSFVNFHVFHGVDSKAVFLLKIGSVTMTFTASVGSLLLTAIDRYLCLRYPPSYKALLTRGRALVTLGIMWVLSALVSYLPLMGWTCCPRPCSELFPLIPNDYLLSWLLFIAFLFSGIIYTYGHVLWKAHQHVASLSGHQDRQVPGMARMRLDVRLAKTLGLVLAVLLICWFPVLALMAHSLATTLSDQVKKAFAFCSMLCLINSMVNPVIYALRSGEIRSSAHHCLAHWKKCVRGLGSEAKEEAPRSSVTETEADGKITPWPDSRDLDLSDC
Type: cell-based, CHO-K1
Outline: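 CHO cells stably expressing human CB2 supplied the membranes, 1 µg protein per vial. Compounds were screened at 10 µM, and full competition curves were run where inhibition was about 50% or more. Three independent experiments in duplicate.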
`CCCCCc1cc(OC)c2cc(Cc3ccc(Br)cc3)c(=O)oc2c1` was tested, and the Ki was 0.578 µM.
`Cc1ccc(C(C)C)c2cc(Cc3ccccc3)c(=O)oc12` gave a Ki of over 10 µM.
Compound `Cc1cc2c(C(C)C)ccc(C)c2oc1=O` has a Ki of over 10 µM.
In the case of `CCCCC1(c2cc(OC)c3cc(Cc4ccccc4OC)c(=O)oc3c2)CCCCC1`, the Ki is reported as at least 10 µM.

What follows are compounds tested against T1, Cannabinoid receptor 1 (assay: Displacement of [3H]-CP55,940 from human CB1 receptor transfected in CHOK1 cells). Details: not given.
Type: cell-based, CHO-K1
`CCCCCc1cc(OC)c2cc(Cc3ccc(Br)cc3)c(=O)oc2c1` gave a Ki of 10.2 µM.
`Cc1ccc(C(C)C)c2cc(Cc3ccccc3)c(=O)oc12` gave a Ki of over 10 µM.
In the case of `Cc1cc2c(C(C)C)ccc(C)c2oc1=O`, the Ki is reported as over 10 µM.
In the case of `CCCCC1(c2cc(OC)c3cc(Cc4ccccc4OC)c(=O)oc3c2)CCCCC1`, the Ki is reported as at least 10 µM.

These compounds were tested against T4, Cannabinoid receptor 2 (assay: Agonist activity at human CB2 receptor expressed in CHOK1 cells assessed as […] of forskolin-stimulated cAMP level at 10 uM). Details: CHO-K1.
Type: functional, cell-based
For `CCCCC1(c2cc(O)c3cc(Cc4ccccc4O)c(=O)oc3c2)CCCCC1`, the Activity was “Active”.
In the case of `CCCCCCC(C)(C)c1cc(O)c2cc(Cc3ccccc3O)c(=O)oc2c1`, the Activity is reported as “Active”.
For `CCCCCc1cc(OC)c2cc(Cc3cccc(OC)c3)c(=O)oc2c1`, the Activity was “Active”.

What follows are compounds tested against T3, G-protein coupled receptor 55 (assay: Antagonist activity at human GPR55 transfected in CHO cells assessed as inhibition of LPI-induced beta-arrestin recruitment at 10 uM incubated 60 mins prior to LPI addition by beta-arrestin translocation assay). Details: not given.
Type: cell-based
Parameters: scale not given: the % may be the effect or the level left
Outline: as §2
`CCCCCCCC(C)(C)c1cc(OC)c2cc(Cc3ccccc3OC)c(=O)oc2c1` was tested, and the Activity was 31%.
Work on `CCCCC1(c2cc(OC)c3cc(Cc4ccccc4OC)c(=O)oc3c2)CCCCC1` yielded an Activity of 44%.

The compounds below were run against T1, Cannabinoid receptor 1 (assay: Antagonist activity at human CB1 receptor expressed in CHOK1 cells assessed as inhibition of forskolin-stimulated cAMP level at 10 uM). Details: CHO-K1.
Type: functional, cell-based
With `CCCCCc1cc(OC)c2cc(Cc3ccc(Br)cc3)c(=O)oc2c1` the inhibition was “Active”.

The compounds below were run against T3, G-protein coupled receptor 55 (assay: Agonist activity at human GPR55 transfected in CHO cells at 10 uM after 90 mins by beta-arrestin translocation assay). Details: not given.
Type: cell-based
Outline: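 CHO cells stably expressing human GPR55 (β-galactosidase fragment complementation) were seeded at 20,000 cells/well in Opti-MEM with 2% FCS for 24 h at 37°C. Compound was diluted in PBS with 10% DMSO and 0.1% BSA, screened at 10 µM and incubated 90 min at 37°C. Galacton-Star/Emerald-II/lysis buffer (1:5:19) was added for 60 min at RT, then luminescence was read. Response is relative to 1 µM LPI (100%).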
For `CCCCC1(c2cc(O)c3cc(Cc4ccccc4O)c(=O)oc3c2)CCCCC1`, the Activity was “inactive”.
With `CCCCCCC(C)(C)c1cc(O)c2cc(Cc3ccccc3O)c(=O)oc2c1` the Activity was “inactive”.
`CCCCCc1cc(OC)c2cc(Cc3cccc(OC)c3)c(=O)oc2c1` was tested, and the Activity was “inactive”.
In the case of `CCCCCc1cc(OC)c2cc(Cc3ccc(Br)cc3)c(=O)oc2c1`, the Activity is reported as “inactive”.
`Cc1ccc(C(C)C)c2cc(Cc3ccccc3)c(=O)oc12` was tested, and the Activity was “inactive”.
`CCCCCCCC(C)(C)c1cc(OC)c2cc(Cc3ccccc3OC)c(=O)oc2c1` was tested, and the Activity was “inactive”.
With `Cc1ccc(C(C)C)c2cc(Cc3ccccc3O)c(=O)oc12` the Activity was “inactive”.
For `Cc1cc2c(C(C)C)ccc(C)c2oc1=O`, the Activity was “inactive”.
In the case of `CCCCC1(c2cc(OC)c3cc(Cc4ccccc4OC)c(=O)oc3c2)CCCCC1`, the Activity is reported as “inactive”.

What follows are compounds tested against T5, N-arachidonyl glycine receptor (Homo sapiens) (UniProt Q14330) (assay: Antagonist activity at human GPR18 transfected in CHO cells assessed as delta9-THC-induced beta-arrestin recruitment at 10 uM incubated 60 mins prior to delta9-THC addition by beta-arrestin translocation assay). Details: not given.
T5 sequence (whole entry): T2 sequence (Q14330 whole entry)
Type: cell-based
Parameters: scale not given: the % may be the effect or the level left
Outline: as §1
`CCCCC1(c2cc(O)c3cc(Cc4ccccc4O)c(=O)oc3c2)CCCCC1` showed an Activity of 59%.
In the case of `CCCCCc1cc(OC)c2cc(Cc3cccc(OC)c3)c(=O)oc2c1`, the Activity is reported as 33%.
Compound `CCCCCc1cc(OC)c2cc(Cc3ccc(Br)cc3)c(=O)oc2c1` has an Activity of 30%.
`Cc1ccc(C(C)C)c2cc(Cc3ccccc3)c(=O)oc12` gave an Activity of 12%.
For `CCCCCCCC(C)(C)c1cc(OC)c2cc(Cc3ccccc3OC)c(=O)oc2c1`, the Activity was 33%.
For `Cc1ccc(C(C)C)c2cc(Cc3ccccc3O)c(=O)oc12`, the Activity was 32%.
`Cc1cc2c(C(C)C)ccc(C)c2oc1=O` was tested, and the Activity was 11%.
`CCCCC1(c2cc(OC)c3cc(Cc4ccccc4OC)c(=O)oc3c2)CCCCC1` showed an Activity of 33%.

These compounds were tested against T4, Cannabinoid receptor 2 (assay: Antagonist activity at human CB2 receptor expressed in CHOK1 cells assessed as inhibition of forskolin-stimulated cAMP level at 10 uM). Details: CHO-K1.
Type: functional, cell-based
In the case of `CCCCCc1cc(OC)c2cc(Cc3ccc(Br)cc3)c(=O)oc2c1`, the inhibition is reported as “Active”.

What follows are compounds tested against T4, Cannabinoid receptor 2 (assay: Displacement of [3H]-CP55,940 from human CB2 receptor transfected in CHOK1 cells at 10 uM). Details: CHO-K1.
Type: cell-based
Outline: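 Competition binding used membranes from CHO cells stably expressing human CB2 (1 µg protein per vial) and [3H]CP55,940 at 0.1 nM final. Compound stocks were in DMSO (2.5% final). Compound was tested at 10 µM as % inhibition of radioligand binding. Three independent experiments in duplicate.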
`Cc1ccc(C(C)C)c2cc(Cc3ccccc3)c(=O)oc12` was tested, and the Activity was 24%.
With `CCCCCCCC(C)(C)c1cc(OC)c2cc(Cc3ccccc3OC)c(=O)oc2c1` the Activity was 47%.
For `Cc1ccc(C(C)C)c2cc(Cc3ccccc3O)c(=O)oc12`, the Activity was 24%.
In the case of `Cc1cc2c(C(C)C)ccc(C)c2oc1=O`, the Activity is reported as 0%.
`CCCCC1(c2cc(OC)c3cc(Cc4ccccc4OC)c(=O)oc3c2)CCCCC1` was tested, and the Activity was 45%.
